Activity calls are given as the source filed them. No cut-off for these calls is given here.
Columns and labels:
[1] = organism: Homo sapiens; assay: Inhibition of IDO1/TDO in IFNgamma-treated human HeLa cells assessed as T cell proliferation at 200 nM measured after 2 days in presence of IL-2, anti-CD3 and IFN-gamma by CFSE dye based flow cytometry analysis (reference value: 11.7 %); parameters: scale not given: the % may be the effect or the level left
Outline: (§1)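 CFSE-labelled human PBMC lymphocytes (1 × 10⁶/well) were cocultured with HeLa cells (2 × 10⁵/well), a 5:1 ratio, in 150 U/mL IL-2, 100 ng/mL anti-CD3 and 60 ng/mL IFN-γ. Compound was tested at 40 nM, 200 nM, 500 nM or 1 μM. Proliferation was read by flow cytometry after 2 days, three independent experiments.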

[2] = organism: Homo sapiens; assay: Inhibition of IDO1/TDO in IFNgamma-treated human HeLa cells assessed as T cell proliferation at 40 nM measured after 2 days in presence of IL-2, anti-CD3 and IFN-gamma by CFSE dye based flow cytometry analysis (reference value: 11.7 %); parameters: scale not given: the % may be the effect or the level left; outline: as §1
[3] = tested on: H22; assay: Antitumor activity against mouse H22 cells implanted in Kunming mouse assessed as reduction in tumor volume at 45 mg/kg, po qd administered for 2 weeks and measured at 2 days interval during compound dosing relative to control; assay type: functional; parameters: scale not given: the % may be the effect or the level left
Outline: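 Tumor cells (LLC, or H22 ascites cells after two intraperitoneal passages in Kunming mice) injected sc into the right forelimb at 2 × 10⁶ per mouse, in female 6–8-week C57BL/6 or Kunming mice. Oral dosing once daily began at 5 mm tumor diameter and continued 2 weeks. Vehicle was 0.5% CMC-Na. Volume was read by caliper every 2 days as long × short²/2. Tumors were weighed at sacrifice. n = 9–10/group.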

[4] = target: T1, Tryptophan 2,3-dioxygenase (Homo sapiens, UniProt P48775); assay: Uncompetitive inhibition of recombinant human TDO expressed in Escherichia coli BL21 (DE3) assessed as assessed as inhibition constant using varying concentration of L-tryptophan as substrate by Dixon plot analysis
Outline: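 Enzymatic assays of the kynurenine-forming reaction were run with varying L-Trp. Ki was derived by plotting [S]/V against inhibitor concentration [I], with inhibition type assigned from the graphical pattern.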
Target sequence in this assay (P48775 whole entry): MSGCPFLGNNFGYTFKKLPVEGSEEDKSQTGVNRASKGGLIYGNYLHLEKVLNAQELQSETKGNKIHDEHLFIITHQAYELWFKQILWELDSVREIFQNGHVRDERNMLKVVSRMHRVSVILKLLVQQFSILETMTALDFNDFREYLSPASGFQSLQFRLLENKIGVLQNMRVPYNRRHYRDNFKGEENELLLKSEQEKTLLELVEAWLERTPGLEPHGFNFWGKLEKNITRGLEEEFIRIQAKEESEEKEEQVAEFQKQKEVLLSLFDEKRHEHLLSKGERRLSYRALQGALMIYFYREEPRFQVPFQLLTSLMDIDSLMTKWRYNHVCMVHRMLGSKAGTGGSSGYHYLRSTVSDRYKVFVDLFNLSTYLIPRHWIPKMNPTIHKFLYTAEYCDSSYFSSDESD

[5] = tested on: Mus musculus; assay: In vivo blockade of kynurenine pathway in C57BL/6 mouse implanted with mouse LLC cells assessed as decrease in kynurenine level in tumor at 45 mg/kg, po qd for 2 weeks by LC-MS analysis; assay type: functional, organism-based
Outline: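 LLC tumor-bearing C57BL/6 mice received oral dosing once daily in 0.5% CMC-Na for 2 weeks. Tumors were dissected and Trp and Kyn measured by LC–MS on a C18 column with acetonitrile/0.1% formic acid gradient (5–80%), positive ion mode, m/z 205 (Trp) and 209 (Kyn), metronidazole internal standard. Kyn/Trp ratio calculated. n = 4–6/group.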

[6] = tested on: Mus musculus; assay: In vivo inhibition of IDO1/2/TDO in C57BL/6 mouse assessed as decrease in LPS-stimulated kynurenine pathway by measuring increase in serum tryptophan level at 60 mg/kg, ig pretreated for 24 hrs with Escherichia coli LPS followed by compound treatment measured at 24 hrs post-treatment by HPLC analysis; assay type: functional, organism-based
Outline: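 C57BL/6 mice were given ip saline or E. coli LPS 5 mg/kg. 24 h later they received ig 60 mg/kg compound or 0.5% CMC-Na. Blood was taken at 1, 6, 12, 24 and 30 h after dosing. Serum Trp and Kyn were measured by HPLC and the Kyn/Trp ratio calculated. n = 3–5 mice/group.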

[7] = tested on: Rattus norvegicus; assay: In vivo inhibition of IDO1/2/TDO in Sprague-Dawley rat assessed as decrease in kynurenine level in lung at 30 mg/kg, ig administered as single dose by LC-MS analysis; assay type: functional, organism-based
Outline: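 Naive SD rats received a single ig dose of 30 mg/kg in 0.5% CMC-Na, with vehicle as control. Lungs were dissected and Trp and Kyn quantified by LC–MS, with the Kyn/Trp ratio calculated. n = 3–4 rats/group.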

[8] = organism: Homo sapiens; assay: Inhibition of IDO1/TDO in IFNgamma-treated human HeLa cells assessed as T cell proliferation at 1 uM measured after 2 days in presence of IL-2, anti-CD3 and IFN-gamma by CFSE dye based flow cytometry analysis (reference value: 11.7 %); parameters: scale not given: the % may be the effect or the level left; outline: as §1
[9] = target: T1, Tryptophan 2,3-dioxygenase; assay: Binding affinity to human TDO at 200 uM by STD NMR spectrometry analysis
Target sequence in this assay (P48775 whole entry, looked up): as the sequence (P48775 whole entry) above

[10] = target: T2, Indoleamine 2,3-dioxygenase 2 (Homo sapiens) (UniProt Q6ZQW0); assay: Binding affinity to human IDO2 at 200 uM by STD NMR spectrometry analysis
T2 sequence (whole entry): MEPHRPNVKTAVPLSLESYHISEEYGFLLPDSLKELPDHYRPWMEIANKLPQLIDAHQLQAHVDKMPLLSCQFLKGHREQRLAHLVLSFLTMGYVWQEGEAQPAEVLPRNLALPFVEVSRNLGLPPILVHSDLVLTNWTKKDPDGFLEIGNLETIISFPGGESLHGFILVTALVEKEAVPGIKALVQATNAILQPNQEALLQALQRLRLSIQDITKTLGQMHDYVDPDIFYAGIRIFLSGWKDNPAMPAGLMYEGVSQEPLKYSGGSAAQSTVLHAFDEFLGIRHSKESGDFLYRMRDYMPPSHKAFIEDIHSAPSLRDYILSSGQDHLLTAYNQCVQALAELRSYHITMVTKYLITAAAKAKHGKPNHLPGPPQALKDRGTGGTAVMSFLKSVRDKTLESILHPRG

[11] = target: T2, Indoleamine 2,3-dioxygenase 2 (Homo sapiens); assay: Binding affinity to human IDO2 assessed as change in spectral signal at 200 uM by CPMG NMR spectrometry analysis

Activity [1]: 39.8%
Activity [2]: 37.2%
Ki [4]: 310 nM
Activity [8]: 52.8%
Activity [9]: Active
Activity [10]: Active
Activity [11]: Active
Structure (SMILES): CN1CCN(Cc2ccc3nc4n(c(=O)c3c2)-c2ccc(F)cc2C4=O)CC1
Activity [3]: 47.3%
Activity [5]: Active
inhibition [6]: Active
inhibition [7]: Active
